# Like-named read-outs stand apart in the source and are kept apart here. Marks after values point to notes of the source that are not given here.
# Key:
# WT HIV = assay: microbe, parasite or virus in culture; type: cell-based, HIV-1
# AZT-R HIV = assay: microbe, parasite or virus in culture; type: cell-based, HIV-1
# HOS cells [1] = assay: XTT cell viability assay; type: cell-based, human; settings: read-out: CC50 XTT
# Outline: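 HOS cells were grown in DMEM with 3.5% fetal bovine serum, 3.5% newborn calf serum and penicillin/streptomycin, then exposed to test compounds. Viability was measured with a commercial XTT kit, in which mitochondrial enzymes reduce the tetrazolium to an orange product read by absorbance. CC50 is the concentration killing half the HOS cells. Runs were done once or twice.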
# HIV-1 RT DNA polymerase = HIV-1 RT DNA polymerase (Human immunodeficiency virus type 1 group M subtype B, UniProt P04585); assay: In vitro RT RNA-dependent DNA polymerase activity; type: biochemical; settings: read-out: IC50 RT-DNA polymerase, recombinant HIV-1 RT
# wt HIV-1 RT RNase H = wt HIV-1 RT RNase H (Human immunodeficiency virus type 1 group M subtype B, UniProt P04585); assay: In vitro RT-RNase H activity; type: biochemical; settings: read-out: IC50 RT-RNase H, recombinant HIV-1 RT
# HOS cells [2] = assay: ATP based luciferase assay; type: cell-based, human; settings: for CC50: read-out: CC50 ATP-lite, HOS cells
# [3] = Human immunodeficiency virus 1, HOS, read-out: 3TC IC50
# [4] = Human immunodeficiency virus 1, HOS, read-out: AZT IC50
# [5] = Human immunodeficiency virus 1, HOS, read-out: AZT IC50 + NaN3
# [6] = read-out: IC50 WT HIV, RNHI alone, HOS cells, luciferase based assay
# [7] = read-out: IC50 AZT-R HIV, RNHI alone, HOS cells, luciferase based assay
SMILES,effect of RNHI on the AZT IC50 (fold increase) (WT HIV),IC50 (WT HIV; [6]) [µM],CC50 (HOS cells [1]) [µM],IC50 (HIV-1 RT DNA polymerase) [µM],effect of RNHI on the AZT IC50 (fold increase) (AZT-R HIV),IC50 (AZT-R HIV; [7]) [µM],IC50 (wt HIV-1 RT RNase H) [µM],CC50 (HOS cells [2]) [µM],other results
"Nc1ccn([C@H]2CS[C@@H](CO)O2)c(=O)n1 [3TC, 2', 3'-dideoxy-3'-thiacytidine, reference compound]",,,,,,,,,Fold decrease of 3TC IC50 by NVP (WT HIV): 2 fold; IC50 (WT HIV; [3]): 8 ± 3 µM; Fold decrease of 3TC IC50 by NVP (AZT-R HIV): ~2 fold; IC50 (AZT-R HIV; [3]): 24 ± 14 µM
"Cc1cn([C@H]2C[C@H](N=[N+]=[N-])[C@@H](CO)O2)c(=O)[nH]c1=O [AZT, zidovudine, reference compound]",,,,,,,,,"IC50 (WT HIV; [4]): 0.004 ± 0.003 µM; IC50 (WT HIV; [5]): 0.004 ± 0.002 µM; Fold decrease of AZT IC50 by NVP (WT HIV; WT HIV, 40 nM NVP, not statistically significant): 1 fold; Fold decrease of AZT IC50 by NaN3 (WT HIV; WT HIV, 0.5 mM NaN3, not statistically significant): 0 fold; Fold decrease of AZT IC50 by NVP (AZT-R HIV; AZT-R HIV, 40 nM NVP, not statistically significant): 2 fold; Fold decrease of AZT IC50 by NaN3 (AZT-R HIV; AZT-R HIV, 0.5 mM NaN3, not statistically significant): 1.4 fold; IC50 (AZT-R HIV; [4]): 0.041 ± 0.038 µM; IC50 (AZT-R HIV; [5]): 0.056 ± 0.037 µM"
O=C1S/C(=C\c2ccc(O)c(O)c2)C(=O)N1c1ccc(O)cc1 [F0444-0019],~ 5 fold,24,24 ± 3,18.5 ± 5.9,~ 5 fold,28,5 ± 1.8,14 ± 6,effect of RNHI on the 3TC IC50 (fold increase) (WT HIV): ~ 3 fold; effect of RNHI on the 3TC IC50 (AZT-R HIV): insignificant; % ATP relative to untreated HOS (HOS cells [2]; 20 μM): 36 ± 10%
O=C1NC(=Nc2ccccc2O)S/C1=C/c1ccc(O)c(O)c1 [F0888-0058],no significant effect,34,16 ± 5,29.6 ± 1.4,2 fold,30,5 ± 2.6,14 ± 3,effect of RNHI on the 3TC IC50 (fold increase) (WT HIV): ~ 1.7 fold; effect of RNHI on the 3TC IC50 (AZT-R HIV): did not see a significant effect; % ATP relative to untreated HOS (HOS cells [2]; 20 μM): 41 ± 4%
Cc1c[nH]c2c1C(c1ccc(O)c(O)c1)C(C#N)=C(N)O2 (stereo not shown) [F0915-1507],no significant effect,50,52,> 100,no significant effect,49,5.8 ± 2.2,44 ± 14,"% ATP relative to untreated HOS (HOS cells [2]; 50 μM, one or two assays): 46^a %"
O=C(CSc1ncccc1C(=O)O)c1ccc(O)c(O)c1 [F3253-0041],little to no effect,70,370,> 100,decreased the AZT IC50,59,2.9 ± 1.1,160,"% ATP relative to untreated HOS (HOS cells [2]; 70 μM, one or two assays): 92^a %"
O=C(O)CC1CC(=O)Oc2c1ccc(O)c2O (stereo not shown) [F3284-8495],little to no effect,58,120,> 100,decreased the AZT IC50,54,3.3 ± 0.7,67,"% ATP relative to untreated HOS (HOS cells [2]; 70 μM, one or two assays): 87^a %"
"Cc1ccnc2c1NC(=O)c1cccnc1N2C1CC1 [NVP, nevirapine, reference compound]",,,,,,,,,"reduction of infectivity of the virus stock (WT HIV; 40 nM NVP, HOS cells): ~ 60%; IC50 (AZT-R HIV; Human immunodeficiency virus 1, HOS, read-out: IC50 of NVP for blocking replication): 0.027 ± 0.001 µM"
"[N-]=[N+]=[N-].[Na+] [NaN3, sodium azide, reference compound]",,,,,,,,,effect of NaN3 on the IC50 for AZT (WT HIV): no significant effect; effect of NaN3 on the IC50 for AZT (AZT-R HIV): no significant effect; % ATP relative to untreated HOS (HOS cells [2]; 0.5 mM): 31 ± 8%; reduction of the level of ATP in HOS cells (HOS cells [2]; 0.5 mM NaN3): ~ 70%
